Screens deposited in PubChem BioAssay by The Scripps Research Institute Molecular Screening Center.
GPR7 antagonist = antagonists of human GPR7 (neuropeptides B/W receptor 1). P48145. GPR7-expressing cells, fluorescence antagonist assay. inhibition, % at 4.4 µM. actives 1.1% (n = 290,000). AID 1861; in the data active means inhibition above about 16%, passing the limit was not always enough;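 further: cells stimulated with the agonist NPW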
OX1R antag-1 = antagonists of human orexin 1 receptor; O43613; CHO/OX1R cells, Fluo-8 calcium fluorescence, orexin A; inhibition, % at 5 µM; actives 0.43% (n = 330,000);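 active means inhibition above its plate's threshold, mean inhibition of all tested compounds on the plate plus 3 SD, cut at about 37% in these data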
Target sequence (O43613 whole entry, looked up): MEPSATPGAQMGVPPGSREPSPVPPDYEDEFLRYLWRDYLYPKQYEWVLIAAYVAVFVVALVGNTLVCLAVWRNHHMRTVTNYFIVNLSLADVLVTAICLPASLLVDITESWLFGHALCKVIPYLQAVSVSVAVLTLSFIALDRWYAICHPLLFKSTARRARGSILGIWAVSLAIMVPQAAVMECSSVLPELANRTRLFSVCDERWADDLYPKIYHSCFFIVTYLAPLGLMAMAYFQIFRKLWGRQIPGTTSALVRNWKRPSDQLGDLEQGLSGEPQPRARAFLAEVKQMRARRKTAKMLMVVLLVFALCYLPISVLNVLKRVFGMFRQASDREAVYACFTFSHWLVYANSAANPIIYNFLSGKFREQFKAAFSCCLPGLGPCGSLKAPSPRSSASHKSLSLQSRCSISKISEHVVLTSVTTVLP
OX1R antag-2 = OX1R (human) antagonism. inhibition, % at 6.6 µM. AID 485270. O43613. OX1R-expressing cells, FRET antagonist read-out. actives 1.8% (n = 330,000); in the data active means inhibition mostly above about 38%, no sharp cut-off; inactive means mostly below about 40%
CHO parental Ca = signal in parental CHO cells, OX1R antagonist counter-screen | inhibition, % at 5.6 µM | actives 0.63% (n = 330,000) | parental CHO-K1, ATP-induced calcium, Fluo-8 fluorescence | AID 463079;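 active means inhibition above that plate's mean sample inhibition plus 3 SD, cut at about 26% in these data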
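Test system: parental CHO cells; detection: calcium-sensitive Fluo-8 fluorescence; evaluation: percent inhibition of calcium signal; also added: ATP as calcium-mobilizing challenge; repeats: one well per compound; control set: ATP-challenged DMSO wells low, unchallenged DMSO wells high; compound: single nominal dose of 5.6 µM per compound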
GalR3 antagonist = blocks the human galanin receptor 3; HEK293 GalR3-CNG cAMP membrane potential fluorescence; galR3 body fused to GalR1 C-terminus; O60755; inhibition, % at 3 µM; AID 651719; actives 0.44% (n = 360,000);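 active means inhibition above the screen-wide average plus 3 SD, cut at about 13% in these data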;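 further: forskolin and galanin both at EC90 stimulate the cells; cAMP rise reported by CNG channel membrane potential dye signal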
Target sequence (O60755 1-299 limits assumed): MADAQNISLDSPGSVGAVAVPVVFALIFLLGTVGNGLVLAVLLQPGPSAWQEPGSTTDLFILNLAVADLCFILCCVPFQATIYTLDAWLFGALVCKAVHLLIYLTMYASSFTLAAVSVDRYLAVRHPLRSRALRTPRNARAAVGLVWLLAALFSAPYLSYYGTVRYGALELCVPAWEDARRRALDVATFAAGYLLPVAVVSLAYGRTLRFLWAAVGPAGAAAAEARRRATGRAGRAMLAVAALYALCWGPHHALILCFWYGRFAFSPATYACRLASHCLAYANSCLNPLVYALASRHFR
OX1R HTRF conf = confirmation of human orexin 1 receptor antagonists, HTRF format | shares compounds with OX1R antag-2 | inhibition, % at 6.6 µM | actives 49% (n = 1,800) | AID 492964 | OX1R-expressing cells, HTRF antagonist assay; in the data active means inhibition above about 55%;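 further: CHO cells expressing OX1R stimulated with orexin A at about EC80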
CHO-K1 HTRF = signal in parental CHO-K1 cells, OX1R antagonist counter-screen; actives 48% (n = 1,800); shares compounds with OX1R antag-2; HTRF counterscreen; inhibition, % at 6.6 µM; in the data active means inhibition above about 17%
GalR3 conf = confirmation of human galanin receptor 3 antagonists | shares compounds with GalR3 antagonist | inhibition, % at 3 µM | AID 652245 | HEK293 GalR3 CNG cAMP biosensor, membrane potential fluorescence; galR3 fused to GalR1 carboxy tail; challenged with forskolin and galanin at EC90 | actives 59% (n = 1,600);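 active means inhibition above the primary screen's cutoff, the mean inhibition of all screened compounds plus 3 SD, cut at about 13% in these data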
CNG parental = acts as nonspecific agonist in parental HEK-CNG cells; shares compounds with GalR3 antagonist; HEK293-CNG parental cells, cAMP membrane potential fluorescence; normalised: DMSO wells 0%, forskolin wells 100%; activation, % at 3 µM; actives 10% (n = 1,600); in the data active means activation above about 1.3%
Numbers stand for hits; n = inactive; x = not tested or not shown; + = active, no number. Hits are enriched below; roughly 3.1% of the tested compounds scored in any of these assays.

SMILES | GPR7 antagonist | OX1R antag-1 | OX1R antag-2 | CHO parental Ca | GalR3 antagonist | OX1R HTRF conf | CHO-K1 HTRF | others
O=C(O)CNc1ncccc1[N+](=O)[O-] | n | n | + | n | 16.5 | n | 46.3 | GalR3 conf=n;CNG parental=n
COc1ccc(CNC(=O)c2cn(Cc3ccccc3OC)c(=O)s2)cc1 | x | x | x | x | n | x | x
CC(=O)N1CCn2c3c(c(=O)c4cc(C)ccc42)CCC31 (stereo not drawn) | n | n | 82 | n | n | n | n
Cn1c(=O)n(C)c2cc(/C=C3/SC(=O)N(CC(=O)N4CCOCC4)C3=O)ccc21 | n | n | 83 | n | n | n | 54
CC(=O)Nc1c2c3c(cccc3n(C)c1=O)C(=O)c1ccccc1-2 | n | n | 154 | n | n | n | 65
COc1cc(N=c2oc3c(C)ncc(CO)c3cc2C(N)=O)cc(OC)c1OC | n | n | 121 | n | n | 55 | 58
OC(c1ccccc1)(c1ccccc1)c1nccc2ccccc12 | x | x | x | x | n | x | x
CC(C)c1ccc(NC(=O)CCCN2C(=S)NC(C)(C)CC2C)cc1 (stereo not drawn) | n | n | 100 | n | n | n | n
COc1ccc(N=Nc2nc3cc(Br)c(Br)cc3n2C)c(OC)c1 | n | n | 84 | n | n | 88 | 19
Cc1nnc(N/N=C/c2ccc([N+](=O)[O-])cc2)n1N | n | n | 127.1 | n | 14.9 | n | 75.8 | GalR3 conf=n;CNG parental=n
COC(=O)c1ccccc1NC(=O)CN1C(=O)C2CCCN2c2ncc(Cl)cc21 (stereo not drawn) | n | n | n | n | x | x | x
COc1ccccc1OCCCOc1ccc(/C=C2\SC(=O)NC2=O)cc1OC | n | n | 78 | n | n | 70 | n
CNC1=C(N(C(C)=O)c2ccc(Br)cc2)C(=O)c2ccccc2C1=O | n | n | 105 | n | n | 55 | 97
CCCC(=O)OCCNc1cc(Sc2nccn2C)c2nonc2c1[N+](=O)[O-] | n | n | 90.8 | n | 39.8 | 72.1 | 60.2 | GalR3 conf=24.0;CNG parental=n
CCC(=O)N(C1=C(NC)C(=O)c2ccccc2C1=O)C(C)C | n | n | 80 | n | n | 66 | 64
CCCC[C@@H]1Cc2[nH][nH]c(=O)c2[C@H](c2ccc3ccccc3c2)O1 | x | x | x | x | n | x | x
COC(=O)C(Cc1ccc(O)cc1)NS(=O)(=O)Cc1ccccc1 (stereo not drawn) | x | x | x | x | n | x | x
CCCn1c(=O)c(C(=O)Nc2ncccc2O)c(O)c2ccccc21 | n | x | x | x | n | x | x
COc1cc2c(cc1OC)-c1cc(Nc3ccccc3C)nc(=O)n1CC2 | n | n | n | n | 46 | x | x | GalR3 conf=53;CNG parental=n
CN(Cc1ccc(OC(F)F)cc1)C(=O)c1cccc(S(=O)(=O)N2CCN(Cc3ccccc3)CC2)c1 | x | x | x | x | 21.7 | x | x | GalR3 conf=88.2;CNG parental=n
NC(=O)[C@H]1CC2(CC(c3cccc(NC(=O)[C@H]4CCC(=O)N4)c3)=NO2)CN1C(=O)c1cc([N+](=O)[O-])cc([N+](=O)[O-])c1 (stereo partly drawn) | x | n | 91 | n | n | n | 57
C[C@@H]1ON(C)[C@H]2C[C@H]3c4cc(-c5ccc6c(c5)OCO6)ccc4CCN3C[C@@H]12 | x | x | x | x | n | x | x
Cc1cc(C)nc(NS(=O)(=O)c2ccc(NS(=O)(=O)c3ccc(F)c(F)c3)cc2)n1 | x | x | x | x | n | x | x
NC(=S)N=Nc1c(O)[nH]c2ccc(F)cc12 | n | n | 83 | n | n | n | 36
CC(C)[C@@H](C)/C=C/[C@@H](C)[C@H]1CC[C@@H]2[C@]1(C)CCC1[C@]23C=C[C@]2(C[C@@H](O)CC[C@]12C)N(c1ccc(F)cn1)O3 (stereo partly drawn) | x | x | x | x | n | x | x
SMILES | GPR7 antagonist | OX1R antag-1 | OX1R antag-2 | CHO parental Ca | GalR3 antagonist | OX1R HTRF conf | CHO-K1 HTRF | others
N#C/C(=C\c1c(Oc2ccccc2F)nc2ccccn2c1=O)C(=O)NC1CCS(=O)(=O)C1 (stereo not drawn) | n | n | 89 | n | n | n | 36
O=C(CCS(=O)(=O)c1cccc2nonc12)NCCc1ccccc1 | n | n | 87 | n | n | n | 36
O=C(c1ccc([N+](=O)[O-])s1)N1CCN(c2ncccn2)CC1 | x | x | x | x | n | x | x
Cc1c(NC(=O)CN2C(=O)C3C4C=CC(C4)C3C2=O)c(=O)n(-c2ccccc2)n1C (stereo not drawn) | n | n | n | n | n | x | x
O=C1CN(S(=O)(=O)c2ccc([N+](=O)[O-])cc2)CC(=O)N1 | n | n | 76.8 | n | n | n | 65.6
CCOC(=O)c1c(=O)n(O)c2ccc(OC)cc2[n+]1[O-] | n | n | 118.2 | n | n | n | 62.0
COc1ccccc1/C=N/N1C(=O)c2cccc3cccc(c23)C1=O | n | n | 97 | n | n | n | 55
COc1ccc(/C=c2\s/c(=C/C(=O)c3ccc(C)cc3)[nH]c2=O)cc1OC | n | n | 82.2 | n | n | 84.3 | 18.6
N#CC1=C(N)Oc2c(oc(CO)cc2=O)C1c1ccsc1 (stereo not drawn) | n | n | 91.6 | n | n | n | 17.6
O=C(Nc1ccccn1)C1CCCN1S(=O)(=O)c1ccc(Cl)cc1 (stereo not drawn) | n | n | n | n | n | x | x
CC[C@]12C(=O)N(C)C[C@H]([C@@H]3C(=O)N(C)C(=O)[C@@H]31)N2C(=O)c1ccc(C(C)(C)C)cc1 | x | x | x | x | n | x | x
CC(=O)c1cccc(NC(=O)CCNS(=O)(=O)c2cccc3nonc23)c1 | n | n | 97.4 | n | n | n | 22.8
Cc1ccc(S(=O)(=O)N(C)CC(=O)Nc2ccccc2)cc1 | n | n | n | n | n | x | x
Cn1cc(/C=N\O)nc2c(=O)n(-c3ccccc3)c(=O)nc1-2 | n | n | 77.7 | n | n | 68.1 | 88.8
CCN1CCN(S(=O)(=O)c2ccc(-c3cc(C)no3)s2)CC1 | n | n | n | n | n | x | x
Brc1cc2c(cc1/C=N/Nc1nc3ccccc3s1)OCO2 | n | n | n | n | n | x | x
Cc1cc(OCC(=O)NC2CC(C)(C)NC(C)(C)C2)c2c(C)cc(=O)oc2c1 | n | n | n | n | x | x | x | GalR3 conf=n;CNG parental=n
COc1ccc(Cc2c(O)nc(SCC(=O)NC34CC5CC(CC(C5)C3)C4)[nH]c2=O)cc1 | n | n | n | n | n | x | x | GalR3 conf=n;CNG parental=n
O=C(O)c1[nH]c(-c2ccccc2)c2c1C(=O)N(C1CC1)C2=O | x | x | x | x | n | x | x
COc1ccc(OC)c(NC(=O)C2(C)CCN2C(=O)C2(c3ccc(Cl)cc3)CCC2)c1 (stereo not drawn) | x | x | x | x | n | x | x
O=C(OCc1ccc(F)cc1)c1cccnc1Cl | n | n | n | n | n | x | x
COc1cccc(-c2nn(C)c3sc(C(=O)N4CCN(c5ccccn5)CC4)cc23)c1 | n | n | 78 | n | x | n | n
COc1ccc(NC(=O)C[C@H]2C(=O)N(CCc3ccccc3)C[C@@H]2Cc2ccccc2)cc1 | x | x | x | x | n | x | x
